# According to ChEMBL document CHEMBL4270546, “A novel Anti-Cancer Stem Cells compound optimized from the natural symplostatin 4 scaffold inhibits Wnt/β-catenin signaling pathway” (Eur J Med Chem, 2018):
# Calls of active or inactive are those of the source. The rule behind the calls is not given here.
# Experiments:
# B16-F10 [1] = assay: Antitumor activity against mouse B16F10 cells implanted in C57BL/6J mouse assessed as tumor growth inhibition at 15 mg/kg/day, ip measured after 24 days; type: functional, organism-based
# How it was run: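 C57BL/6J mice injected subcutaneously with B16F10 cells and treated with vehicle or compound. Tumor volume and body weight followed, and tumors dissected and weighed on day 24. Mean ± sd, n = 5, two-way ANOVA.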
# MCF7 = assay: Antiproliferative activity against human MCF7 cells after 48 hrs by MTT assay; type: functional, cell-based; conditions: MCF7, 48 h
# B16-F10 [2] = assay: Induction of apoptosis in mouse B16F10 cells assessed as upregulation of activated caspase-3 protein expression at 0.5 to 4 uM after 48 hrs by Western blot analysis; type: functional, cell-based
# How it was run: (§1)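 Cells treated with compound at different concentrations (0.5-4 μM) for 48 h. Lysates probed by Western blot for cleaved PARP, active caspase-3, Bax and p53.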
# Homo sapiens [3] = organism: Homo sapiens; assay: Inhibition of Wnt/beta-catenin signaling pathway in human A375 cells assessed as reduction in c-Myc protein expression after 48 hrs by Western blot analysis; type: cell-based
# How it was run: (§2)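 A375 cells exposed to compound at several concentrations for 48 h; lysates immunoblotted for STAT3, p-STAT3, β-catenin and c-Myc.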
# A-375 [4] = assay: Antimigratory activity against human A375 cells at 0.25 uM after 24 hrs by transwell migration assay; type: functional, cell-based
# How it was run: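 Cells seeded in the upper chamber of a transwell and incubated with compound (0.25 μM) for 24 h. Cells migrated to the lower chamber were imaged and counted against an untreated control. Mean ± sd, n = 3, two-way ANOVA.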
# MDA-MB-231 = assay: Antiproliferative activity against human MDA-MB-231 cells after 48 hrs by MTT assay; type: functional, cell-based; conditions: MDA-MB-231, 48 h
# A549 = assay: Antiproliferative activity against human A549 cells after 48 hrs by MTT assay; type: functional, cell-based; conditions: A549, 48 h
# A-375 [5] = assay: Induction of apoptosis in human A375 cells assessed as upregulation of Bax expression after 48 hrs by Western blot analysis
# 4T1 = assay: Antiproliferative activity against mouse 4T1 cells after 48 hrs by MTT assay; type: functional, cell-based; conditions: 4T1, 48 h
# A-375 [6] = assay: Induction of apoptosis in human A375 cells assessed as late apoptotic cells at 1 uM after 48 hrs by Annexin V-FITC/propidium iodide staining based flow cytometry (reference value: 2.7%); type: functional
# A-375 [7] = assay: Induction of apoptosis in human A375 cells assessed as upregulation of activated caspase-3 protein expression at 0.5 to 4 uM after 48 hrs by Western blot analysis; type: functional, cell-based; how it was run: as §1
# A-375 [8] = assay: Induction of apoptosis in human A375 cells assessed as live cells at 2 uM after 48 hrs by Annexin V-FITC/propidium iodide staining based flow cytometry (reference value: 93.6%); type: functional
# A-375 [9] = assay: Antiproliferative activity against human A375 cells after 48 hrs by MTT assay; type: functional, cell-based; conditions: A-375, 48 h
# A-375 [10] = assay: Anti-invasive activity against human A375 cells at 0.25 uM after 24 hrs by matrigel invasion assay; type: functional, cell-based
# How it was run: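 Cells seeded in the upper chamber of a transwell with a Matrigel-precoated filter, incubated with compound (0.25 μM) for 24 h. Invaded cells imaged and counted against an untreated control. Mean ± sd, n = 3, two-way ANOVA.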
# Homo sapiens [11] = organism: Homo sapiens; assay: Inhibition of Wnt/beta-catenin signaling pathway in human A375 cells assessed as reduction in STAT3 phosphorylation after 48 hrs by Western blot analysis; type: cell-based; how it was run: as §2
# B16-F10 [12] = assay: Inhibition of CD133+ sub-population of mouse B16F10 cells assessed as CD133+ cells at 0.25 after 48 hrs by flow cytometry (reference value: 7.23%); type: functional; parameters: scale not given: the % may be the effect or the level left
# PANC-1 = assay: Antiproliferative activity against human PANC1 cells after 48 hrs by MTT assay; type: functional, cell-based; conditions: PANC-1, 48 h
# A-375 [13] = assay: Induction of apoptosis in human A375 cells assessed as early apoptotic cells at 2 uM after 48 hrs by Annexin V-FITC/propidium iodide staining based flow cytometry (reference value: 1.13%); type: functional
# A-375 [14] = assay: Induction of apoptosis in human A375 cells assessed as necrotic cells at 2 uM after 48 hrs by Annexin V-FITC/propidium iodide staining based flow cytometry (reference value: 2.39%); type: functional
# B16-F10 [15] = assay: Inhibition of ALDH+ subpopulation of mouse B16F10 cells assessed as ALDH+ cells at 0.25 after 48 hrs by flow cytometry (reference value: 26.7%); type: functional; parameters: scale not given: the % may be the effect or the level left
# A-375 [16] = assay: Induction of apoptosis in human A375 cells assessed as early apoptotic cells at 1 uM after 48 hrs by Annexin V-FITC/propidium iodide staining based flow cytometry (reference value: 1.13%); type: functional
# A-375 [17] = assay: Inhibition of ALDH+ subpopulation of human A375 cells assessed as ALDH+ cells at 0.5 after 48 hrs by flow cytometry (reference value: 25.7%); type: functional; parameters: scale not given: the % may be the effect or the level left
# B16-F10 [18] = assay: Induction of apoptosis in mouse B16F10 cells assessed as necrotic cells at 1 uM after 48 hrs by Annexin V-FITC/propidium iodide staining based flow cytometry (reference value: 1.86%); type: functional
# B16-F10 [19] = assay: Induction of apoptosis in mouse B16F10 cells assessed as live cells at 2 uM after 48 hrs by Annexin V-FITC/propidium iodide staining based flow cytometry (reference value: 97.6%); type: functional
# A-375 [20] = assay: Inhibition of colony formation in human A375 cells at 0.125 to 0.25 uM after 7 days by crystal violet staining based assay; type: functional, cell-based
# How it was run: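 Clonogenic long-term growth assay: A375 or B16F10 cells grown under continuous compound exposure for 7 days, then colonies quantified; mean ± sd, n = 3, two-way ANOVA.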
# A-375 [21] = assay: Inhibition of CD133+ sub-population of human A375 cells assessed as CD133+ cells at 0.25 after 48 hrs by flow cytometry (reference value: 4.54%); type: functional; parameters: scale not given: the % may be the effect or the level left
# A-375 [22] = assay: Downregulation of beta-catenin protein expression in human A375 cells after 48 hrs by Western blot analysis; type: functional, cell-based
# How it was run: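 Cells treated with compound at different concentrations for 48 h. Western blot for STAT3, p-STAT3, β-catenin and c-Myc.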
smiles,measurement,setting,value
CC[C@H](C)[C@H](NC(=O)OCc1ccccc1)C(=O)N[C@@H](CC(C)C)C(=O)N[C@@H](CC(C)C)C(=O)N[C@@H](C)/C=C/C(=O)N1C(=O)C=C(OC)[C@@H]1C(C)C,TGI,B16-F10 [1],Active
same,IC50,MCF7,2540 nM
same,Activity,B16-F10 [2],Active
same,inhibition,Homo sapiens [3],Dose-dependent effect
same,Activity,A-375 [4],Active
same,IC50,MDA-MB-231,922 nM
same,IC50,A549,4660 nM
same,Bax upregulation,A-375 [5],Dose-dependent effect
same,IC50,4T1,946 nM
same,Activity,A-375 [6],4.48%
same,Activity,A-375 [7],Active
same,Activity,A-375 [8],79.3%
same,IC50,A-375 [9],801 nM
same,Activity,A-375 [10],Active
same,inhibition,Homo sapiens [11],Dose-dependent effect
same,Activity,B16-F10 [12],2.31%
same,IC50,PANC-1,435 nM
same,Activity,A-375 [13],9.68%
same,Activity,A-375 [14],2.87%
same,Activity,B16-F10 [15],17.6%
same,Activity,A-375 [16],3.49%
same,Activity,A-375 [17],8.81%
same,Activity,B16-F10 [18],1.37%
same,Activity,B16-F10 [19],31.5%
same,inhibition,A-375 [20],Active
same,Activity,A-375 [21],1.25%
same,Activity,A-375 [22],Dose-dependent effect
